Results published in ChEMBL document CHEMBL4138245, “Design and synthesis of novel quinacrine-[1,3]-thiazinan-4-one hybrids for their anti-breast cancer activity” (Eur J Med Chem, 2018).
Active and inactive are the calls of the source. The rule behind the calls is not given here.

How the values were obtained:
[1] = Selectivity index, ratio of compound concentration for cell killing activity in human 184B5 cells to compound concentration for cell killing activity in human BT474 cells; assay type: toxicity, cell-based; settings: 184B5 cells versus BT474 cells, read-out: Selectivity Index
[2] = Selectivity index, ratio of compound concentration for cell killing activity in human 184B5 cells to compound concentration for cell killing activity in human CAMA1 cells; assay type: toxicity, cell-based; settings: 184B5 cells versus CAMA1 cells, read-out: Selectivity Index
[3] = Selectivity index, ratio of compound concentration for cell killing activity in human MCF10A cells to compound concentration for cell killing activity in human LNCAP cells; assay type: toxicity, cell-based; settings: MCF10A cells versus LNCAP cells, read-out: Selectivity Index
MDA-MB-231 [4] = test: Potency index, ratio of cisplatin IC50 to compound IC50 for antiproliferative activity against human MDA-MB-231 cells; assay type: functional
MCF7 [5] = test: Antiproliferative activity against human MCF7 cells assessed as compound concentration required to show complete inhibition of cell viability up to 96 hrs by SRB assay; assay type: functional
[6] = Selectivity index, ratio of compound concentration for cell killing activity in human MCF10A cells to compound concentration for cell killing activity in human MDA-MB-453 cells; assay type: toxicity, cell-based; settings: MCF10A cells versus MDA-MB-453 cells, read-out: Selectivity Index
[7] = Selectivity index, ratio of compound concentration for cell killing activity in human MCF10A cells to compound concentration for cell killing activity in human MDA-MB-231 cells; assay type: toxicity, cell-based; settings: MCF10A cells versus MDA-MB-231 cells, read-out: Selectivity Index
MCF7 [8] = test: Induction of DNA damage in human MCF7 cells assessed as increase in gammaH2Ax level at 2 uM after 24 to 48 hrs by Western blot method; assay type: functional, cell-based
NCI-H1975 = test: Antiproliferative activity against human NCI-H1975 cells assessed as compound concentration required to show complete inhibition of cell viability up to 96 hrs by SRB assay; assay type: functional
[9] = Selectivity index, ratio of compound concentration for cell killing activity in human MCF10A cells to compound concentration for cell killing activity in human BT20 cells; assay type: toxicity, cell-based; settings: MCF10A cells versus BT20 cells, read-out: Selectivity Index
[10] = Selectivity index, ratio of compound concentration for cell killing activity in human 184B5 cells to compound concentration for cell killing activity in human SK-BR-3 cells; assay type: toxicity, cell-based; settings: 184B5 cells versus SK-BR-3 cells, read-out: Selectivity Index
184B5 [11] = test: Cell cycle arrest in human 184B5 cells at 2 uM after 48 hrs by propidium iodide staining based flow cytometry; settings: 184b5, 48 h
Method in brief: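 MCF7, MDA-MB231 and non-cancer 184B5 breast cells exposed to 2 μM for 48 h, then cell-cycle analysis by flow cytometry; duplicates, repeated three times.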

[12] = Selectivity index, ratio of compound concentration for cell killing activity in human MCF10A cells to compound concentration for cell killing activity in human A549 cells; assay type: toxicity, cell-based; settings: MCF10A cells versus A549 cells, read-out: Selectivity Index
[13] = molecular target: Serine/threonine-protein kinase mTOR (Homo sapiens) (UniProt P42345); test: Inhibition of mTOR pathway in human MCF7 cells assessed as reduction in S6K phosphorylation at Thr389 residue at 2 uM after 6 hrs by Western blot method; assay type: cell-based
[14] = Selectivity index, ratio of compound concentration for cell killing activity in human 184B5 cells to compound concentration for cell killing activity in human BT20 cells; assay type: toxicity, cell-based; settings: 184B5 cells versus BT20 cells, read-out: Selectivity Index
[15] = molecular target: T1, Serine/threonine-protein kinase Chk1 (Homo sapiens) (UniProt O14757); test: Induction of CHK1 phosphorylation at S298 residue in human MCF7 cells at 2 uM after 12 to 48 hrs by Western blot method; assay type: cell-based
T1 sequence (whole entry): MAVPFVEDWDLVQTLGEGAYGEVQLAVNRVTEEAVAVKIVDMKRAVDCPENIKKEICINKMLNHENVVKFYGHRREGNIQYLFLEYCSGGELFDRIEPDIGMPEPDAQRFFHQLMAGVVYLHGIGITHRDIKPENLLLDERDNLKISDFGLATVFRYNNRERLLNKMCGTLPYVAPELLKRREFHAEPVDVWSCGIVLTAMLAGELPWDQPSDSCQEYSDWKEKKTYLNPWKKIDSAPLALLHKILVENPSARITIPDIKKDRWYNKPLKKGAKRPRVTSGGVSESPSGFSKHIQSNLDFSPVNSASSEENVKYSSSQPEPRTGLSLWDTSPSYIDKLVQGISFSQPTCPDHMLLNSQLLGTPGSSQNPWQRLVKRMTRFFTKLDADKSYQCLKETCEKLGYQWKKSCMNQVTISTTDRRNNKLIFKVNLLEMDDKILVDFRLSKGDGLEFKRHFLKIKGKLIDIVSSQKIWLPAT

[16] = Selectivity index, ratio of compound concentration for cell killing activity in human MCF10A cells to compound concentration for cell killing activity in human PC3 cells; assay type: toxicity, cell-based; settings: MCF10A cells versus PC3 cells, read-out: Selectivity Index
[17] = Selectivity index, ratio of compound concentration for cell killing activity in human MCF10A cells to compound concentration for cell killing activity in human MDA-MB-468 cells; assay type: toxicity, cell-based; settings: MCF10A cells versus MDA-MB-468 cells, read-out: Selectivity Index
MCF7 [18] = test: Effect on Cyclin-D protein expression in human MCF7 cells at 2 uM after 24 to 72 hrs by Western blot method; assay type: functional, cell-based
[19] = Selectivity index, ratio of compound concentration for cell killing activity in human 184B5 cells to compound concentration for cell killing activity in human A549 cells; assay type: toxicity, cell-based; settings: 184B5 cells versus A549 cells, read-out: Selectivity Index
MCF7 [20] = test: Anticlonogenic activity against human MCF7 cells at 0.39 to 1.5 uM after 12 hrs by crystal violet staining based assay; assay type: functional, cell-based
Method in brief: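 Clonogenic assay: 1000 cells/well seeded, treated after overnight attachment for 12 h, then medium replaced and cells grown until control colonies were large enough; colonies stained with crystal violet.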

MDA-MB-231 [21] = test: Antiproliferative activity against human MDA-MB-231 cells assessed as compound concentration required to show complete inhibition of cell viability up to 96 hrs by SRB assay; assay type: functional
MCF7 [22] = test: Cell cycle arrest in human MCF7 cells assessed as DNA content at 2 uM after 24 hrs by BrdU incorporation assay (reference value: 32.9%); assay type: functional
[23] = Selectivity index, ratio of compound concentration for cell killing activity in human 184B5 cells to compound concentration for cell killing activity in human MDA-MB-231 cells; assay type: toxicity, cell-based; settings: 184B5 cells versus MDA-MB-231 cells, read-out: Selectivity Index
184B5 [24] = test: Antiproliferative activity against human 184B5 cells at 1 to 2 uM up to 96 hrs by SRB assay; assay type: cell-based; settings: 184b5, 96 h
BT-20 = test: Antiproliferative activity against human BT20 cells assessed as compound concentration required to show complete inhibition of cell viability up to 96 hrs by SRB assay; assay type: functional
MCF7 [25] = test: Downregulation of Cyclin-A protein expression in human MCF7 cells at 2 uM after 24 to 72 hrs by Western blot method; assay type: functional, cell-based
MCF7 [26] = test: Cell cycle arrest in human MCF7 cells assessed as DNA content at 2 uM after 48 hrs by BrdU incorporation assay (reference value: 29.4%); assay type: functional

COc1ccc2nc3cc(Cl)ccc3c(NCCCN3C(=O)CCSC3c3cccs3)c2c1 (stereo not drawn) gave a selectivity ratio [1] of 3 to 6, a selectivity ratio [2] of 3 to 6 and a selectivity ratio [3] of 3 to 6. The “Ratio IC50” value (MDA-MB-231 [4]) was 8.4, the Activity (MCF7 [5]) was 1 µM and the selectivity ratio [6] was 3 to 6. The selectivity ratio [7] was 3 to 6, the Activity (MCF7 [8]) was “inactive” and the Activity (NCI-H1975) was 2 µM. The selectivity ratio [9] was 3 to 6, the selectivity ratio [10] was 3 to 6 and the Activity (184B5 [11]) was “Non-Toxic”. The selectivity ratio [12] was 3 to 6, the inhibition [13] was “inactive” and the selectivity ratio [14] was 3 to 6. For the same molecule, the Activity [15] was “inactive”, the selectivity ratio [16] was 3 to 6 and the selectivity ratio [17] was 3 to 6. For the same molecule, the Activity (MCF7 [18]) was “inactive”, the selectivity ratio [19] was 3 to 6 and the Activity (MCF7 [20]) was “Active”. For the same molecule, the Activity (MDA-MB-231 [21]) was 2 µM, the Activity (MCF7 [22]) was 0.7% and the selectivity ratio [23] was 3 to 6. For the same molecule, the Activity (184B5 [24]) was “Non-Toxic”, the Activity (BT-20) was 1 µM and the Activity (MCF7 [25]) was “Active”. For the same molecule, the Activity (MCF7 [26]) was 0.9%.
